Screening data (PubChem)
dFosB act-1: enhances mouse delta FosB homodimer DNA binding; purified delta FosB, TAMRA-CDK5 oligo fluorescence polarization; percent of positive-control signal above neutral wells; AID 493131; P13346; activation, % at 25 µM; 0.99% of 340,000 active;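 active = mean activation above about 17%, with every replicate also reaching it, limit read from the data, passing the limit was not always enough; inconclusive = only one of the two conditions met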
Target sequence (P13346 whole entry, looked up): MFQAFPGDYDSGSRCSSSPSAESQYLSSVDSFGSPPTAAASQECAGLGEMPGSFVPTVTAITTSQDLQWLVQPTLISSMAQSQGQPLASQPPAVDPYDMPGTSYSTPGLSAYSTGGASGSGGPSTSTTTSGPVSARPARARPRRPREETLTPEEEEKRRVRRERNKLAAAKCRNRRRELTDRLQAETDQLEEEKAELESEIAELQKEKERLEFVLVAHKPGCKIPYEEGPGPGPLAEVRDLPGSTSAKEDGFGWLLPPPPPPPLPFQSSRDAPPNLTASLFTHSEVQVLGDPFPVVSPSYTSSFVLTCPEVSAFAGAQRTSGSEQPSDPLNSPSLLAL
SR-BI uptake up: enhances SR-BI lipid uptake from DiI-HDL | CHO ldlA[mSR-BI] cells, DiI-HDL uptake fluorescence, 3 h; 100 = double the neutral-control signal | 0.096% of 320,000 active | AID 504775 | activation, % at 12.5 µM;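 active = mean replicate activation of at least 60% and every replicate at or above 60%; inconclusive = mean or all-replicate condition met, but not both; inactive = mean below 60% and not all replicates reaching 60%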;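 note: 0% = median plate neutral-control signal and 100% = twice that signal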
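System: LDL receptor-deficient CHO ldlA cells overexpressing murine SR-BI | Timing: 3 h uptake period with compound, 37 °C | Medium: HEPES-buffered (25 mM, pH 7.4) F12 plus 0.5% BSA | Dosing: Single-point compound dose | Signal: Bottom-read fluorescence, 550/595 nm | Read-out: Retained DiI signal reflecting DiI-HDL uptake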
PvdQ acylase: blocks Pseudomonas aeruginosa PvdQ acylase activity | purified PvdQ acylase, fluorescence plate reader | inhibition, % at 10 µM | 0.063% of 340,000 active | AID 488965; in the data active = inhibition above about 30%, passing the limit was not always enough; inconclusive = no clear call, values can overlap the other calls;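 note: 0% = vehicle neutral wells and 100% = reference inhibitor wells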
SR-BI DiI inh: inhibitors of mouse SR-BI mediated HDL lipid uptake; ldlA[mSR-BI] CHO cells, DiI-HDL uptake fluorescence, 3 h; inhibition, % at 12.5 µM; 0.96% of 320,000 active; AID 488896;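 active = mean replicate inhibition of at least 70% and a set share of replicates each scoring 70 or more; inconclusive = meets just one of the two criteria; inactive = fails both criteria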;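 note: 0% = median of neutral control wells and 100% = median of positive control wells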
Ecoli rRNA inh: selective bacterial rRNA inhibition in E. coli; E. coli WT GFP vs humanized-ribosome RFP mutants, fluorescence, 24 h; hits give low values; DMSO median 0, no signal -100; GFP signal change (wild-type ribosome), % (test concentration not listed); 1.6% of 350,000 active; AID 720706;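 active = significant combined selectivity score with lowered wild-type GFP, culture density cut under 30%, mutant RFP and density less affected; inactive = any of these conditions unmet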
Xi reactivation: activators of X-chromosome reactivation in mouse fibroblasts; XiGFP mouse fibroblasts, % GFP-positive cells imaging, 3 d; cells co-treated with 5-aza-dC sensitizer; scaled so ellipticine positive control = 100%; activation, % at 7.58 µM; 0.055% of 360,000 active;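 active = mean normalized replicate activation at least 10% and every replicate at or above 10%; inconclusive = only one of the two criteria met; inactive = mean below 10% and not all replicates reach 10%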;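 note: 0% = median of on-plate neutral control wells and 100% = ellipticine 6 µM median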
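Assay system – SV40-immortalized XiGFP fibroblast cells, line 68-5-11 · Buffer or medium – DMEM supplemented with 5-aza-dC as sensitizing agent · Dosing – one concentration, pinned · Benchmarks – positive control ellipticine, 6 µM final · Times – 3 days compound exposure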
dFosB act-2: activators of mouse delta FosB homodimer DNA binding; shares compounds with dFosB act-1; purified delta FosB, TAMRA-CDK5 oligo fluorescence polarization; normalised: neutral wells 0, positive control 100; activation, % at 24.9 µM; 2,400 tested, under 10 active;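 active = highest replicate activation at or above 34% and every replicate reaching that threshold; inconclusive = meets only one of the two criteria; inactive = meets neither criterion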;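 note: higher polarization means more probe DNA bound by delta FosB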
An asterisk follows results filed as active; ? = inconclusive; / = no result given. Rows were chosen to be rich in hits. Some 2.6% of all compounds tested hit in one or more screens of this group.

SMILES	dFosB act-1	SR-BI uptake up	PvdQ acylase	SR-BI DiI inh	Ecoli rRNA inh	Xi reactivation	dFosB act-2
Cc1cnc(C)c(N2CCN(Cc3nc(-c4cccc(F)c4F)oc3C)CC2)n1	0	-25	-5	25	-16	0	/
NC(=O)c1nn(-c2ccccc2)nc1NC(=O)Cn1nnc(-c2ccccc2)n1	22*	19	-11	-19	/	0	4
O=C(Nc1ccccc1)C(=O)c1c[nH]c2ccccc12	1	3	-7	-3	1	0	/
Cc1ccc(NC(=O)C=NOCC(=O)Nc2cc(C)cc(C)c2)cc1	25*	-15	-15	15	3	0	4
NC(=O)NC(=O)COC(=O)c1sc2ccccc2c1Cl	43*	-2	-6	2	8	0	7
CCOc1ccc(C(=O)N/N=C/c2cc([N+](=O)[O-])cs2)cc1	21*	-31	9	31	9	-1	-7
COc1cccc(/C=N/NC(=S)Nc2cccnc2)c1	-7	-15	-2	15	-6	0	/
COc1ccc(C(CNC(=O)c2ccc(NS(=O)(=O)c3ccc(F)c(C)c3)cc2)N2CCCC2)cc1 (stereo not given)	-15	7	-13	-7	-4	0	/
COCCN(C(=O)c1cc2c(s1)CCCCC2)c1c(N)n(CC(C)C)c(=O)[nH]c1=O	-5	8	-24	-8	-2	0	/
COc1cccc(Nc2nc3ccc(C(=O)c4ccccc4)cc3n3cnnc23)c1	19*	/	-13	/	12	0	0
COc1cccc(-c2ccc3c(c2)O[C@@H](CN(C)C(=O)C2CC2)[C@H](C)CN([C@@H](C)CO)S3(=O)=O)c1	/	/	/	/	-1	-1	/
Cc1ccc(-c2nnc(NCc3nc4ccccc4[nH]3)c3ccccc23)cc1S(=O)(=O)N1CCOCC1	56*	-30	10	30	/	/	0
O=C(N/N=C/c1cccnc1)c1cccc(NC(=O)c2ccc(Cl)cc2)c1	32*	-29	-8	29	/	/	2
CCN1CCN(c2cc(C)c3cc(NC(=O)c4ccc(Br)o4)ccc3n2)CC1	-10	-52	-2	52	/	/	/
COc1cc2ccccc2cc1C(=O)N(CCN(C)C)c1nc2c(C)cccc2s1	29*	-7	-13	7	2	0	6
CC1CCCN(c2nc(NCc3ccco3)nc(N)c2[N+](=O)[O-])C1 (stereo not given)	-2	4	-6	-4	-30	0	/
O=C(CN1CCCCC1)Nc1nc(-c2ccc(F)c(F)c2)cs1	-7	/	-7	/	5	0	/
COc1cc(/C=C2\SC(=S)N(Nc3ccccc3)C2=O)ccc1O	?	-1	1	1	/	0	/
Cc1cc(C(=O)N/N=C/c2cc(Br)cc(Br)c2OC(=O)c2cccc(F)c2)n[nH]1	53*	-121	-8	122*	-31*	0	4
CCOC(=O)c1ccc(NC(=O)c2c(C)[nH]c(C(=O)OCC)c2C)cc1	1	-67	-12	67	/	/	/
C[C@@H]1CN([C@@H](C)CO)S(=O)(=O)c2ccc(C#CC3CCCCC3)cc2O[C@H]1CN(C)C(=O)Cc1ccncc1	/	/	/	/	-5	0	/
CCN(CC)CCN(C(=O)c1ccc([N+](=O)[O-])cc1)c1nc2c(OC)cccc2s1	2	4	-13	-4	6	0	/
O=C(Cn1ncc2c3ccccc3n(Cc3cccc(Cl)c3)c2c1=O)NCc1ccccn1	-11	-8	-8	8	-1	0	/
C/C(=N\N=C(/N)SC1CC(=O)N(c2ccc(Cl)cc2)C1=O)c1cccs1 (stereo not given)	-7	-35	0	35	/	/	/
O=S1(=O)CC(N2CCN(Cc3ccccc3F)CC2)CN1Cc1cn(Cc2ccc(F)cc2)nn1 (stereo not given)	/	/	/	/	-1	0	/
Cc1cc(Nc2ccc3c(c2)OCCO3)c2cc(Cl)ccc2n1	29*	31	9	-31	/	0	-8
